In brackets after ≈: the same amount, converted by molar mass. Activity calls are given as the source filed them. No cut-off for these calls is given here.
Tests used:
Trichoderma hamatum [1] = assay: Antifungal activity against Trichoderma hamatum; assay type: functional
Trichoderma koningii [2] = assay: Antifungal activity against Trichoderma koningii assessed as radial growth at 5% after 48 hrs by poison food technique of Flack relative to control; assay type: functional
Outline: (§1)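 Acetone stock added to molten sterilized PDA to final 0.5–7%, plated in 90 mm dishes with compound-free plates as control. Each plate was inoculated with a 9 mm disc from a 4-day-old culture, incubated at 25 ± 1 °C, and colony diameter measured at 24 h intervals. % inhibition = (control − treatment)/control × 100; three replicates averaged.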

Trichoderma hamatum [3] = assay: Antifungal activity against Trichoderma hamatum assessed as radial growth at 0.5% after 72 hrs by poison food technique of Flack relative to control; assay type: functional
Aspergillus niger [4] = assay: Antifungal activity against Aspergillus niger assessed as radial growth at 0.5% after 72 hrs by poison food technique of Flack relative to control; assay type: functional
Trichoderma koningii [5] = assay: Antifungal activity against Trichoderma koningii assessed as radial growth at 5% after 72 hrs by poison food technique of Flack relative to control; assay type: functional; outline: as §1
Aspergillus niger [6] = assay: Antifungal activity against Aspergillus niger assessed as radial growth at 5% after 72 hrs by poison food technique of Flack relative to control; assay type: functional
Trichoderma hamatum [7] = assay: Antifungal activity against Trichoderma hamatum assessed as radial growth at 5% after 24 hrs by poison food technique of Flack relative to control; assay type: functional; outline: as §1
Aspergillus niger [8] = assay: Antifungal activity against Aspergillus niger assessed as radial growth at 7% after 24 hrs by poison food technique of Flack relative to control; assay type: functional
Aspergillus niger [9] = assay: Antifungal activity against Aspergillus niger assessed as radial growth at 3% after 72 hrs by poison food technique of Flack relative to control; assay type: functional
Trichoderma hamatum [10] = assay: Antifungal activity against Trichoderma hamatum assessed as radial growth at 7% after 72 hrs by poison food technique of Flack relative to control; assay type: functional; outline: as §1
Trichoderma koningii [11] = assay: Antifungal activity against Trichoderma koningii assessed as radial growth at 0.5% after 48 hrs by poison food technique of Flack relative to control; assay type: functional; outline: as §1
Aspergillus niger [12] = assay: Antifungal activity against Aspergillus niger assessed as radial growth at 1% after 48 hrs by poison food technique of Flack relative to control; assay type: functional
Trichoderma koningii [13] = assay: Antifungal activity against Trichoderma koningii assessed as radial growth at 3% after 72 hrs by poison food technique of Flack relative to control; assay type: functional; outline: as §1
Trichoderma hamatum [14] = assay: Antifungal activity against Trichoderma hamatum assessed as radial growth at 7% after 24 hrs by poison food technique of Flack relative to control; assay type: functional; outline: as §1
Trichoderma hamatum [15] = assay: Antifungal activity against Trichoderma hamatum assessed as radial growth at 7% after 24 hrs by poison food technique of Flack; assay type: functional, organism-based
Outline: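 Poisoned-food method: acetone stock mixed into molten sterilized potato dextrose agar to final 0.5, 1, 3, 5 or 7%, poured into 90 mm plates. Plates were inoculated with a 9 mm mycelial disc from a 4-day-old pure culture and incubated at 25 ± 1 °C. Colony diameter (mm) was read every 24 h; mean of three replicates.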

Trichoderma hamatum [16] = assay: Antifungal activity against Trichoderma hamatum assessed as radial growth at 0.5% after 48 hrs by poison food technique of Flack relative to control; assay type: functional
Aspergillus niger [17] = assay: Antifungal activity against Aspergillus niger assessed as radial growth at 1% after 24 hrs by poison food technique of Flack relative to control; assay type: functional
Trichoderma hamatum [18] = assay: Antifungal activity against Trichoderma hamatum assessed as radial growth at 1% after 24 hrs by poison food technique of Flack relative to control; assay type: functional
Aspergillus niger [19] = assay: Antifungal activity against Aspergillus niger assessed as radial growth at 7% after 48 hrs by poison food technique of Flack relative to control; assay type: functional
Trichoderma koningii [20] = assay: Antifungal activity against Trichoderma koningii assessed as radial growth at 3% after 48 hrs by poison food technique of Flack relative to control; assay type: functional; outline: as §1
Aspergillus niger [21] = assay: Antifungal activity against Aspergillus niger assessed as radial growth at 7% after 72 hrs by poison food technique of Flack relative to control; assay type: functional
Trichoderma koningii [22] = assay: Antifungal activity against Trichoderma koningii assessed as radial growth at 3% after 24 hrs by poison food technique of Flack relative to control; assay type: functional; outline: as §1
Aspergillus niger [23] = assay: Antifungal activity against Aspergillus niger assessed as radial growth at 3% after 24 hrs by poison food technique of Flack relative to control; assay type: functional
Trichoderma hamatum [24] = assay: Antifungal activity against Trichoderma hamatum assessed as radial growth at 3% after 24 hrs by poison food technique of Flack relative to control; assay type: functional
Trichoderma koningii [25] = assay: Antifungal activity against Trichoderma koningii assessed as radial growth at 5% after 24 hrs by poison food technique of Flack relative to control; assay type: functional; outline: as §1
Aspergillus niger [26] = assay: Antifungal activity against Aspergillus niger assessed as radial growth at 1% after 72 hrs by poison food technique of Flack relative to control; assay type: functional
Trichoderma koningii [27] = assay: Antifungal activity against Trichoderma koningii assessed as radial growth at 7% after 72 hrs by poison food technique of Flack relative to control; assay type: functional; outline: as §1
Aspergillus niger [28] = assay: Antifungal activity against Aspergillus niger assessed as radial growth at 0.5% after 24 hrs by poison food technique of Flack relative to control; assay type: functional
Trichoderma hamatum [29] = assay: Antifungal activity against Trichoderma hamatum assessed as radial growth at 0.5% after 24 hrs by poison food technique of Flack relative to control; assay type: functional
Trichoderma hamatum [30] = assay: Antifungal activity against Trichoderma hamatum assessed as radial growth at 3% after 48 hrs by poison food technique of Flack relative to control; assay type: functional
Trichoderma koningii [31] = assay: Antifungal activity against Trichoderma koningii; assay type: functional
Aspergillus niger [32] = assay: Antifungal activity against Aspergillus niger assessed as radial growth at 5% after 48 hrs by poison food technique of Flack relative to control; assay type: functional
Aspergillus niger [33] = assay: Antifungal activity against Aspergillus niger assessed as radial growth at 3% after 48 hrs by poison food technique of Flack relative to control; assay type: functional
Trichoderma hamatum [34] = assay: Antifungal activity against Trichoderma hamatum assessed as radial growth at 7% after 48 hrs by poison food technique of Flack relative to control; assay type: functional; outline: as §1
Trichoderma koningii [35] = assay: Antifungal activity against Trichoderma koningii assessed as radial growth at 1% after 48 hrs by poison food technique of Flack relative to control; assay type: functional; outline: as §1
Trichoderma koningii [36] = assay: Antifungal activity against Trichoderma koningii assessed as radial growth at 1% after 72 hrs by poison food technique of Flack relative to control; assay type: functional; outline: as §1
Trichoderma hamatum [37] = assay: Antifungal activity against Trichoderma hamatum assessed as radial growth at 1% after 48 hrs by poison food technique of Flack relative to control; assay type: functional
Trichoderma hamatum [38] = assay: Antifungal activity against Trichoderma hamatum assessed as radial growth at 3% after 72 hrs by poison food technique of Flack relative to control; assay type: functional
Trichoderma koningii [39] = assay: Antifungal activity against Trichoderma koningii assessed as radial growth at 0.5% after 72 hrs by poison food technique of Flack relative to control; assay type: functional; outline: as §1
Trichoderma koningii [40] = assay: Antifungal activity against Trichoderma koningii assessed as radial growth at 1% after 24 hrs by poison food technique of Flack relative to control; assay type: functional; outline: as §1
Trichoderma koningii [41] = assay: Antifungal activity against Trichoderma koningii assessed as radial growth at 0.5% after 24 hrs by poison food technique of Flack relative to control; assay type: functional; outline: as §1
Trichoderma koningii [42] = assay: Antifungal activity against Trichoderma koningii assessed as radial growth at 7% after 48 hrs by poison food technique of Flack relative to control; assay type: functional; outline: as §1
Trichoderma hamatum [43] = assay: Antifungal activity against Trichoderma hamatum assessed as radial growth at 5% after 48 hrs by poison food technique of Flack relative to control; assay type: functional; outline: as §1
Trichoderma hamatum [44] = assay: Antifungal activity against Trichoderma hamatum assessed as radial growth at 1% after 72 hrs by poison food technique of Flack relative to control; assay type: functional

CCOC(=O)C1=C(C)NC(=O)NC1c1ccccc1 (centres undefined)
MIC (Trichoderma hamatum [1]): 0.025 µg/mL (≈ 0.096 µM) | inhibition (INH) (Trichoderma koningii [2]): 100% | inhibition (INH) (Trichoderma hamatum [3]): 2.46% | inhibition (INH) (Aspergillus niger [4]): 0% | inhibition (INH) (Trichoderma koningii [5]): 91.53% | inhibition (INH) (Aspergillus niger [6]): 73.29% | inhibition (INH) (Trichoderma hamatum [7]): 100% | inhibition (INH) (Aspergillus niger [8]): 100% | inhibition (INH) (Aspergillus niger [9]): 54.34% | inhibition (INH) (Trichoderma hamatum [10]): 100% | inhibition (INH) (Trichoderma koningii [11]): 18.25% | inhibition (INH) (Aspergillus niger [12]): 0% | inhibition (INH) (Trichoderma koningii [13]): 70.18% | inhibition (INH) (Trichoderma hamatum [14]): 100% | Activity (Trichoderma hamatum [15]): Active | inhibition (INH) (Trichoderma hamatum [16]): 32.99% | inhibition (INH) (Aspergillus niger [17]): 30.55% | inhibition (INH) (Trichoderma hamatum [18]): 24.96% | inhibition (INH) (Aspergillus niger [19]): 79.36% | inhibition (INH) (Trichoderma koningii [20]): 62.31% | inhibition (INH) (Aspergillus niger [21]): 76.7% | inhibition (INH) (Trichoderma koningii [22]): 100% | inhibition (INH) (Aspergillus niger [23]): 69.44% | inhibition (INH) (Trichoderma hamatum [24]): 82.12% | inhibition (INH) (Trichoderma koningii [25]): 100% | inhibition (INH) (Aspergillus niger [26]): 0% | inhibition (INH) (Trichoderma koningii [27]): 95.52% | inhibition (INH) (Aspergillus niger [28]): 0% | inhibition (INH) (Trichoderma hamatum [29]): 11.32% | inhibition (INH) (Trichoderma hamatum [30]): 72.02% | MIC (Trichoderma koningii [31]): 0.025 µg/mL (≈ 0.096 µM) | inhibition (INH) (Aspergillus niger [32]): 81.17% | inhibition (INH) (Aspergillus niger [33]): 52.83% | inhibition (INH) (Trichoderma hamatum [34]): 100% | inhibition (INH) (Trichoderma koningii [35]): 20.63% | inhibition (INH) (Trichoderma koningii [36]): 10.86% | inhibition (INH) (Trichoderma hamatum [37]): 21.94% | inhibition (INH) (Trichoderma hamatum [38]): 63.38% | inhibition (INH) (Trichoderma koningii [39]): 1.59% | inhibition (INH) (Trichoderma koningii [40]): 12.09% | inhibition (INH) (Trichoderma koningii [41]): 5.66% | inhibition (INH) (Trichoderma koningii [42]): 100% | inhibition (INH) (Trichoderma hamatum [43]): 96.89% | inhibition (INH) (Trichoderma hamatum [44]): 12.34%

Source: ChEMBL document CHEMBL1152173, “Synthesis and in vitro evaluation of the antifungal activities of dihydropyrimidinones” (2008)
